The sample as a whole holds a higher share of hits than the screen did.
T cruzi growth-1: blocks T. cruzi growth in NIH3T3 culture; T. cruzi beta-gal in NIH3T3, GalScreen luminescence, 90 h; hit rate 5.9% among 77,000; inhibition, % at 8.34 µM;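 active = mean inhibition above about 93%, with at least 55% of replicates each passing it, limit read from the data, passing the limit was not always enough; inconclusive = only one of those two conditions holds; inactive = neither condition holds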
GASC1 inh: KDM4C (human) demethylase inhibition. GST-KDM4C 2-372, H3K9me3 peptide, LANCE TR-FRET. inhibition, % at 12.5 µM. hit rate 0.15% among 96,000;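 active = mean replicate inhibition above about 25%, with at least 55% of replicates also reaching it, limit read from the data, passing the limit was not always enough; inconclusive = only one of those two conditions met; inactive = neither condition met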
Target sequence (Q9H3R0 2-372 limits assumed): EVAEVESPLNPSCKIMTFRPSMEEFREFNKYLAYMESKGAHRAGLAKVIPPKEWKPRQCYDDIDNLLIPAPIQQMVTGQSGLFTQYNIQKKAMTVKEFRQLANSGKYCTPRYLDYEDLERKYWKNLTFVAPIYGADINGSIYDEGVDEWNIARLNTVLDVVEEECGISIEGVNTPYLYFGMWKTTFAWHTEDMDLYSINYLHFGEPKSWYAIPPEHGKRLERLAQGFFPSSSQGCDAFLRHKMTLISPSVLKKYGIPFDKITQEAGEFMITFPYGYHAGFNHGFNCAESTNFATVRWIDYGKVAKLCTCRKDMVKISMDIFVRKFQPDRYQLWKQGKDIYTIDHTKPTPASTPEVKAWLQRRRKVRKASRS
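Test system – GST-tagged GASC-1 (JMJD2C) catalytic fragment, aa 2-372 · Medium – HEPES buffer, pH 7.5, plus ascorbate · Reagent – H3K9me3 peptide with Fe(II)/2OG · Compound – one test concentration per compound · Timing – 30 min reaction, 60 min detection, RT · Technique – TR-FRET with Eu antibody and ULight streptavidin, EDTA stop · Read-out basis – inhibition from TR-FRET ratio decrease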
IDH1 mut inh: inhibitors of human IDH1 R132H | IDH1 R132H reductase, diaphorase/resazurin fluorescence, 60 min | inhibition, % at 10 µM | hit rate 0.18% among 70,000 | AID 624101; in the data active = inhibition above about 34%; inconclusive = no clear call, values can overlap the other calls; inactive = below about 11%
Target sequence (O75874 whole entry R132H): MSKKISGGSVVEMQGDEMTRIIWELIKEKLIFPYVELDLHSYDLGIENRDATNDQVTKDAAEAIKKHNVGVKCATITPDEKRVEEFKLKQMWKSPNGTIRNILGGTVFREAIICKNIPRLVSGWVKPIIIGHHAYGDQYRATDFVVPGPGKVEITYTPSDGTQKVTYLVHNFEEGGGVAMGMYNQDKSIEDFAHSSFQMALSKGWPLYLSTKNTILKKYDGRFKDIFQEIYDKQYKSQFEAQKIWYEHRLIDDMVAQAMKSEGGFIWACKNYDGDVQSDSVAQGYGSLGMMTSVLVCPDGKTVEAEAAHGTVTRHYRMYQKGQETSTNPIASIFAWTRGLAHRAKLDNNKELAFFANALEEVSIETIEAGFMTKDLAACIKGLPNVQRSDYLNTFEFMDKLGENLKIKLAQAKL
T cruzi growth-2: inhibitors of T. cruzi proliferation | inhibition, % at 8.35 µM | AID 651739 | T. cruzi beta-gal in NIH3T3, GalScreen luminescence, 90 h | hit rate 72% among 5,600 | shares compounds with T cruzi growth-1;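 active = mean replicate inhibition above about 95% and at least 55% of replicates individually reaching it, limit read from the data; inconclusive = only one of the two criteria is met; inactive = neither criterion is met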
T cruzi growth-3: blocks T. cruzi growth in NIH3T3 host cells; shares compounds with T cruzi growth-1; T. cruzi beta-gal in NIH3T3, GalScreen luminescence, 90 h; inhibition, % at 2.09 µM; hit rate 21% among 5,600; AID 651740;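 active = mean inhibition above about 95%, with at least 55% of replicates also reaching it, limit read from the data; inconclusive = meets just one of the two conditions; inactive = meets neither condition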
3T3 cytotox: kills mouse NIH/3T3 fibroblasts; hit rate 14% among 5,600; NIH/3T3 viability, CellTiter-Glo ATP luminescence, 90 h; cytotoxicity (signal decrease), % at 8.35 µM; shares compounds with T cruzi growth-1; AID 651742;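 active = mean signal decrease across replicates above about 35% based on untreated-well scatter, with enough replicates individually passing, limit read from the data; inconclusive = no rule stated though some were filed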
3T3 cytotox 2: kills mouse NIH/3T3 fibroblasts | shares compounds with T cruzi growth-1 | NIH/3T3 viability, CellTiter-Glo ATP luminescence, 90 h | inhibition, % at 24.9 µM | hit rate 56% among 5,600 | AID 651744;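 active = mean loss of cell viability signal at or above a set limit, and enough replicates individually reaching it; inconclusive = meets only the mean limit or only the replicate share; inactive = meets neither condition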
Of the large screens only hits and unclear results are named; the others gave an inactive call (follow-up assays come after a bar, where shown).

C[C@H]1CN([C@@H](C)CO)C(=O)Cc2cc(NC(=O)Cc3cn(C)c4ccccc34)ccc2O[C@@H]1CN(C)Cc1ccc(C(=O)Nc2ccccc2N)cc1	none (no result: IDH1 mut inh)
CC(C)CC#Cc1ccc2c(c1)O[C@@H](CN(C)C(=O)C1CCC1)[C@@H](C)CN([C@@H](C)CO)S2(=O)=O	T cruzi growth-1 105 (no result: IDH1 mut inh) | T cruzi growth-2 104 | T cruzi growth-3 inactive | 3T3 cytotox inactive | 3T3 cytotox 2 96
C[C@H](CO)N1C[C@H](C)[C@H](CN(C)C(=O)Nc2cc(F)ccc2F)Oc2cc(-c3cccc(C#N)c3)ccc2S1(=O)=O	none (no result: T cruzi growth-1)
CC(C)NC(=O)N[C@@H]1C=C[C@H](CC(=O)NCCN2CCCC2)O[C@H]1CO	none (no result: T cruzi growth-1)
O=C(C[C@H]1C=C[C@H](NC(=O)Cc2cccnc2)[C@H](CO)O1)Nc1ccccc1	none
CO[C@@H]1CN(C)C(=O)c2ccc(NS(=O)(=O)CC(F)(F)F)cc2OC[C@@H](C)N(CCC(F)(F)F)C[C@H]1C	none
CO[C@H](CN(C)S(=O)(=O)c1cccc(Cl)c1)[C@@H](C)CN([C@@H](C)CO)S(=O)(=O)c1cccc(Cl)c1	T cruzi growth-1 108.6 | T cruzi growth-2 inactive | T cruzi growth-3 inactive | 3T3 cytotox 41.9 | 3T3 cytotox 2 38.8
CN1c2ccc(Br)cc2[C@H]2[C@H](CCN2C(=O)Nc2cc(F)ccc2F)[C@H]1CO	T cruzi growth-1 inconclusive (no result: IDH1 mut inh) | T cruzi growth-2 105 | T cruzi growth-3 inactive | 3T3 cytotox inactive | 3T3 cytotox 2 44
CN1C(=O)c2cc(NC(=O)C3CC3)ccc2OC[C@@H]2O[C@@H](CC(=O)O)CC[C@@H]21	none (no result: T cruzi growth-1, IDH1 mut inh)
C[C@@H]1CN([C@@H](C)CO)C(=O)c2cc(NS(=O)(=O)c3cccs3)ccc2O[C@@H](C)CCCCO[C@H]1CN(C)Cc1ccc(C(F)(F)F)cc1	none (no result: IDH1 mut inh)
C[C@@H]1CCCCO[C@@H](CN(C)Cc2ccc3c(c2)OCO3)[C@H](C)CN([C@H](C)CO)C(=O)c2cc(NC(=O)Nc3ccccc3)ccc2O1	T cruzi growth-1 inconclusive | T cruzi growth-2 99 | T cruzi growth-3 105 | 3T3 cytotox inactive | 3T3 cytotox 2 104
Cc1ccc(S(=O)(=O)N(C)C[C@@H]2OCCCC[C@@H](C)Oc3ccc(NC(=O)Nc4ccccc4)cc3C(=O)N([C@H](C)CO)C[C@@H]2C)cc1	none (no result: IDH1 mut inh)
C[C@H](CO)N1C[C@H](C)[C@@H](CN(C)Cc2ccccc2F)Oc2cc(C#CCN(C)C)ccc2S1(=O)=O	T cruzi growth-1 105 | T cruzi growth-2 105 | T cruzi growth-3 inactive | 3T3 cytotox 55 | 3T3 cytotox 2 104
Cn1cnc(S(=O)(=O)N2CCCCN3[C@@H](CO)[C@H](c4ccc(-c5ccccc5F)cc4)[C@@H]3C2)c1	none (no result: IDH1 mut inh)
C[C@@H](NC(=O)C[C@@H]1C[C@H]2c3cc(NS(C)(=O)=O)ccc3O[C@H]2[C@@H](CO)O1)c1ccccc1	none (no result: T cruzi growth-1)
O=C(c1ccccc1)N1CC[C@@H]2[C@@H](CO)Nc3ccc(-c4ccccc4F)cc3[C@@H]21	T cruzi growth-1 108.3 (no result: IDH1 mut inh) | T cruzi growth-2 108.3 | T cruzi growth-3 inactive | 3T3 cytotox inactive | 3T3 cytotox 2 inconclusive
C[C@H](CO)N1C[C@H](C)[C@@H](CN(C)Cc2cccc(C(=O)O)c2)Oc2cc(C3=CCCC3)ccc2S1(=O)=O	none
Cc1ccc(S(=O)(=O)N(C)C[C@@H]2OCCCC[C@H](C)Oc3ccc(NS(=O)(=O)c4ccc(F)cc4)cc3C(=O)N([C@@H](C)CO)C[C@@H]2C)cc1	none
C[C@@H]1CN([C@@H](C)CO)C(=O)Cc2cc(NC(=O)C3CC3)ccc2O[C@H]1CN(C)Cc1ccc(Cl)c(Cl)c1	T cruzi growth-1 124 | T cruzi growth-2 98 | T cruzi growth-3 inactive | 3T3 cytotox 40 | 3T3 cytotox 2 106
CC=Cc1ccc2n(c1=O)C[C@H]1[C@H](CO)[C@@H](C(=O)NCCC)[C@@H]2N1C(=O)C1CCC1 (mixture of isomers)	none (no result: T cruzi growth-1, IDH1 mut inh)
COc1ccc(NC(=O)Nc2cccc3c2O[C@@H](CN(C)Cc2ccc(Cl)c(Cl)c2)[C@H](C)CN([C@H](C)CO)C3=O)cc1	T cruzi growth-1 109 (no result: IDH1 mut inh) | T cruzi growth-2 106 | T cruzi growth-3 107 | 3T3 cytotox inactive | 3T3 cytotox 2 56
O=S(=O)(c1ccccc1)N1CCCCN2[C@H](CO)[C@H](c3ccc(C#Cc4cccnc4)cc3)[C@H]2C1	T cruzi growth-1 109 (no result: IDH1 mut inh) | T cruzi growth-2 114 | T cruzi growth-3 inactive | 3T3 cytotox inactive | 3T3 cytotox 2 63
C[C@@H]1CN([C@H](C)CO)S(=O)(=O)c2ccc(C#Cc3ccncc3)cc2O[C@@H]1CN(C)C(=O)C1CC1	none
C[C@H]1CN([C@@H](C)CO)C(=O)c2cc(C3=CCCC3)cnc2O[C@@H]1CN(C)C(=O)Nc1ccc(F)cc1	none (no result: T cruzi growth-1, IDH1 mut inh)
COc1ccc(CNC(=O)C[C@@H]2C[C@H]3c4cc(NC(=O)CC5CC5)ccc4O[C@H]3[C@H](CO)O2)cc1	none
Cc1ccc(S(=O)(=O)N(C)C[C@@H]2OCCCC[C@H](C)Oc3ccc(NC(=O)c4ccccc4)cc3C(=O)N([C@H](C)CO)C[C@H]2C)cc1	T cruzi growth-1 101.0 | T cruzi growth-2 99.0 | T cruzi growth-3 inactive | 3T3 cytotox inactive | 3T3 cytotox 2 48.9
CN(C)C(=O)c1cccc(-c2ccc([C@@H]3[C@@H](CO)N4CCCCN(S(C)(=O)=O)C[C@H]34)cc2)c1	none (no result: IDH1 mut inh)
COc1ccc(S(=O)(=O)N[C@H]2CC[C@@H](CC(=O)N3CCC(Cc4ccccc4)CC3)O[C@H]2CO)cc1	none
C[C@@H]1CN([C@@H](C)CO)S(=O)(=O)c2ccc(-c3cncnc3)cc2O[C@@H]1CN(C)Cc1ccc(Oc2ccccc2)cc1	none (no result: T cruzi growth-1)
C[C@H]1CCCCO[C@H](CN(C)C(=O)Nc2cccc3ccccc23)[C@@H](C)CN([C@@H](C)CO)C(=O)c2cc(NC(=O)NC3CCCCC3)ccc2O1	T cruzi growth-1 99 (no result: IDH1 mut inh) | T cruzi growth-2 108 | T cruzi growth-3 112 | 3T3 cytotox inactive | 3T3 cytotox 2 inactive
Cc1ccc(-c2ccc3c(c2)O[C@@H](CN(C)Cc2ccccc2)[C@@H](C)CN([C@H](C)CO)S3(=O)=O)cc1	T cruzi growth-1 114.5 | T cruzi growth-2 inactive | T cruzi growth-3 102.7 | 3T3 cytotox inactive | 3T3 cytotox 2 102.8
C[C@H]1CN([C@@H](C)CO)C(=O)Cc2cc(NC(=O)Cc3cn(C)c4ccccc34)ccc2O[C@H]1CN(C)Cc1ccc(C(F)(F)F)cc1	none
O=C(Nc1ccccc1F)N1CCCCN2[C@H](CO)[C@@H](c3ccc(C4=CCCC4)cc3)[C@@H]2C1	none (no result: IDH1 mut inh)
C[C@@H]1CCCCO[C@H](CN(C)Cc2ccccc2)[C@H](C)CN([C@@H](C)CO)C(=O)c2cc(NC(=O)NC3CCCCC3)ccc2O1	T cruzi growth-1 inconclusive (no result: IDH1 mut inh) | T cruzi growth-2 100 | T cruzi growth-3 inactive | 3T3 cytotox inactive | 3T3 cytotox 2 100

High-throughput results (PubChem BioAssay)
